According to ChEMBL document CHEMBL5512679, “In Silico Assisted Identification, Synthesis, and In Vitro Pharmacological Characterization of Potent and Selective Blockers of the Epilepsy-Associated KCNT1 Channel” (J Med Chem, 2024):
pIC50: −log10 of the molar value.

Legend:
hERG (KCNH2) [1] = target: T1, hERG (KCNH2) (Homo sapiens, UniProt Q12809); assay: Inhibition of hERG expressed in HEK293 cells at 10 uM by thallium flux assay relative to control; details: HEK293 cells that express hERG
[2] = Stability in human plasma assessed as compound remaining incubated upto 120 mins […] by LC-MS analysis; format: ADME, cell-free; details: read-out: Stability
In short: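 Human plasma prewarmed to 37 °C and centrifuged; compound added at 37 °C. Samples taken at 0, 30, 60, 90 and 120 min, quenched into ice-cold methanol with internal standard, and measured by LC-MS as % remaining relative to 0 min. Duplicates; procaine as control.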

[3] = target: Voltage-gated inwardly rectifying potassium channel KCNH2 (Homo sapiens, UniProt Q12809); assay: Inhibition of hERG transiently transfected in CHO cells at 10 uM at -100 mV holding potential by whole-cell patch clamp electrophysiology method; format: toxicity, cell-based
Sequence of Voltage-gated inwardly rectifying potassium channel KCNH2 (Q12809 whole entry): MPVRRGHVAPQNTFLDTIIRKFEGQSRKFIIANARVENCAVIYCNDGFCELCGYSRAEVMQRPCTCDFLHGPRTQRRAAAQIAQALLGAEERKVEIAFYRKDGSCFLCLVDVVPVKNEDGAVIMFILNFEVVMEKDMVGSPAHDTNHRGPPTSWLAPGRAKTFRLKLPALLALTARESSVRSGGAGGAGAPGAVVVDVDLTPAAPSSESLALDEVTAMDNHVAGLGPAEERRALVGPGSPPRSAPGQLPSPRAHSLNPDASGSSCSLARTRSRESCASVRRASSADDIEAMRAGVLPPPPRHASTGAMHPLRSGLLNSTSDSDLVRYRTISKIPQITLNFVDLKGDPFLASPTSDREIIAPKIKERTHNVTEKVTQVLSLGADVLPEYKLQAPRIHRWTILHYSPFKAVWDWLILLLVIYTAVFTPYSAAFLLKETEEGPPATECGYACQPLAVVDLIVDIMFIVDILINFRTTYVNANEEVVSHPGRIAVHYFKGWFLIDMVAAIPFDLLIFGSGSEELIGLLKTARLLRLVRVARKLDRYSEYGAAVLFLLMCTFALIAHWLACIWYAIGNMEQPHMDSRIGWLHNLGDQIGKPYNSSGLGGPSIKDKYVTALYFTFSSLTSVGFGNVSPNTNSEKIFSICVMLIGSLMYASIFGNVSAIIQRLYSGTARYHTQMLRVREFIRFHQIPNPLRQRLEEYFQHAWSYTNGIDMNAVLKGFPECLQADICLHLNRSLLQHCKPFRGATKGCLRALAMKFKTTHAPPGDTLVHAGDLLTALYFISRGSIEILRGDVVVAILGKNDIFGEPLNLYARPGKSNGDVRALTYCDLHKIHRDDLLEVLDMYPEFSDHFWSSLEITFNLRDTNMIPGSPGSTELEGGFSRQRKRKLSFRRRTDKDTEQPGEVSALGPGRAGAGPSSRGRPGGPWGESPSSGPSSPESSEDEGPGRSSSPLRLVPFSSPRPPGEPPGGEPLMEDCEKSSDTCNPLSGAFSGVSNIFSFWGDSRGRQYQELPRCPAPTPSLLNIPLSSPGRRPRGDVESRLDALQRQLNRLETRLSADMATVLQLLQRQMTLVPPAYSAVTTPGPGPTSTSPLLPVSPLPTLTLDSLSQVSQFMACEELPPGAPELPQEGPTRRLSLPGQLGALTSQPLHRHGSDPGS
In short: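 hERG transiently expressed in CHO cells (eGFP co-transfection marker) and recorded by whole-cell patch clamp at 20–22 °C, 24 h post-transfection. […] Pipette (mM): 140 KCl, 2 MgCl2, 10 EGTA, 10 HEPES, 5 Mg-ATP. Protocol: 1 s steps from −80 to +60 mV, then 140 ms at −100 mV. Tail current at −100 mV read as I_drug/I_CTL with 10 μM drug; ≥3 cells.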

[4] = target: T2, Potassium channel subfamily T member 1 (Homo sapiens, UniProt Q5JUK3); assay: Inhibition of human KCNT1 (98 to 354 residues) expressed in CHO cells assessed as reduction in thallium fluorescent signal incubated for 15 mins followed by LOX addition measured after 15 mins by FluxOR green dye based fluorescence analysis; format: cell-based
T2 sequence (Q5JUK3 whole entry): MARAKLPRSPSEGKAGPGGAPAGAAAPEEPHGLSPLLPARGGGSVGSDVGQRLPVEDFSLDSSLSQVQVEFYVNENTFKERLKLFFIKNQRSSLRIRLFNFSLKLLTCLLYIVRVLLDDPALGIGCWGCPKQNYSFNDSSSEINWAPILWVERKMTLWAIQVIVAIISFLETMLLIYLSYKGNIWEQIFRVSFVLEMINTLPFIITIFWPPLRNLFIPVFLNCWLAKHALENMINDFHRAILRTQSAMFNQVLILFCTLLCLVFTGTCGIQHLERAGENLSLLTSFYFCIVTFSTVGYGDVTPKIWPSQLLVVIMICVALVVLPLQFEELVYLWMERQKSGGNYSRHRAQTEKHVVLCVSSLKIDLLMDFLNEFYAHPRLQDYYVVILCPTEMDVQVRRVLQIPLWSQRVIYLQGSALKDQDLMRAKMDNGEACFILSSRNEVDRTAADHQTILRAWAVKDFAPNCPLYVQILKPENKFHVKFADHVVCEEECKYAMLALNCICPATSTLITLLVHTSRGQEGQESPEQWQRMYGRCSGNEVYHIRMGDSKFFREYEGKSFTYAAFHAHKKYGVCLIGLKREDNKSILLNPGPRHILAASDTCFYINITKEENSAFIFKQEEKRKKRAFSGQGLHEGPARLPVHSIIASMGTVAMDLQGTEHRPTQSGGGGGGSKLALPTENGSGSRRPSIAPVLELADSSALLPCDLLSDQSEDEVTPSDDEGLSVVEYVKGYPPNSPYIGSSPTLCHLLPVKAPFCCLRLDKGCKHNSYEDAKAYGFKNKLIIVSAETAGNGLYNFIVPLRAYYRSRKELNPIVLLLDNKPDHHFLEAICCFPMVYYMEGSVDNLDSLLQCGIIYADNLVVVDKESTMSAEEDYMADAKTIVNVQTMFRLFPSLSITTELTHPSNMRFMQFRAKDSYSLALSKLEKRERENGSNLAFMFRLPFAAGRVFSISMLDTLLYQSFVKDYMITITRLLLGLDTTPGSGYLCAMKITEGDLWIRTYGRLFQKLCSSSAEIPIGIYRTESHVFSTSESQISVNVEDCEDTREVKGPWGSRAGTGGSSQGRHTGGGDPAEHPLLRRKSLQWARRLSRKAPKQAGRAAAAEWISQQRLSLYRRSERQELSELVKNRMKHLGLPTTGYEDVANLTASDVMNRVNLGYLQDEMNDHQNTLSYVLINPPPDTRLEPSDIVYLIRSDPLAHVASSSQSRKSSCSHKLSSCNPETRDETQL

hERG (KCNH2) [5] = target: T1, hERG (KCNH2); assay: Inhibition of hERG transiently transfected in CHO cells at 10 uM at -100 mV holding potential by whole-cell patch clamp electrophysiology method relative to control; format: toxicity, cell-based; details: CHO cells transiently transfected with hERG
[6] = target: T3, Potassium channel subfamily T member 2 (Homo sapiens, UniProt Q6UVM3); assay: Inhibition of human KCNT2 expressed in HEK cells at +60 mV holding potential by whole-cell patch clamp electrophysiology method; format: cell-based
T3 sequence (Q6UVM3 whole entry): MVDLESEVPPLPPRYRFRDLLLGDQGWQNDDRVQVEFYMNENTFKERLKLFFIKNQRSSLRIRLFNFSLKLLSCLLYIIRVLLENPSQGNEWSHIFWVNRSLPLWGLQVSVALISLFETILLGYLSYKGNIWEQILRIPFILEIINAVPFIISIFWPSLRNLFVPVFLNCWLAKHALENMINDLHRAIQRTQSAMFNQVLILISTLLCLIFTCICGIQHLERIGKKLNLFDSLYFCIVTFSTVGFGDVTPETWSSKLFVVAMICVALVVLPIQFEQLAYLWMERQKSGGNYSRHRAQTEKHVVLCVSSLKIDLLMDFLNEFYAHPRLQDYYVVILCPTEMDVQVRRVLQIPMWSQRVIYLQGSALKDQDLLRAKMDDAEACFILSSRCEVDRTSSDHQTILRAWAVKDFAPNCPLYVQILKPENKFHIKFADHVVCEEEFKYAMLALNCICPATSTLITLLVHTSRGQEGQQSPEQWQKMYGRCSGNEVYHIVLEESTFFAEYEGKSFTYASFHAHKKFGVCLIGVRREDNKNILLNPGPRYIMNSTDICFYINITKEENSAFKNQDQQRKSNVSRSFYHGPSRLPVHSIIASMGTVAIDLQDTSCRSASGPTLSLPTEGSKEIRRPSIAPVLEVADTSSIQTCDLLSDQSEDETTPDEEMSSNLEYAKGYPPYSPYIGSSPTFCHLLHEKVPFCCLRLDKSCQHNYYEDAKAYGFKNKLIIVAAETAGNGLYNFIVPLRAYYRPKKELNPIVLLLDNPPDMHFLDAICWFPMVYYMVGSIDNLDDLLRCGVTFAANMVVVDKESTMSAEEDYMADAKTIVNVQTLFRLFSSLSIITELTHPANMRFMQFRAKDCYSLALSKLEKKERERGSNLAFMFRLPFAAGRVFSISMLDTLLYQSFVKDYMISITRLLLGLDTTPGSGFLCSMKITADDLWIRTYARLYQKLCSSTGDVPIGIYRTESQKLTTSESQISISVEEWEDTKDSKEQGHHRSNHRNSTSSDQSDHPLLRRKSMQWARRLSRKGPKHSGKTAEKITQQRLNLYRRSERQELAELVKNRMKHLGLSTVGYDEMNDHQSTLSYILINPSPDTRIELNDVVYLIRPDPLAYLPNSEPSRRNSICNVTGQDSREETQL
In short: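 Human KCNT2 transiently expressed in HEK cells and recorded by whole-cell patch clamp at 20–22 °C, 24 h after transfection. Pipette (mM): 130 KCl, 10 NaCl, 10 HEPES, 5 EGTA, pH 7.3–7.4, with ATP omitted. Each cell received one perfused concentration; DMSO ≤0.3%. Current at the end of the depolarizing pulse was normalized and fitted to a binding isotherm with Hill coefficient; ≥6 determinations per point, mean ± SEM.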

[7] = Plasma protein binding in human at 10 uM incubated for 4 hrs by rapid equilibrium dialysis based LC-MS/MS analysis; format: ADME, cell-free; details: read-out: PPB
[8] = Intrinsic clearance in human liver microsomes incubated upto 60 mins in presence of NADPH and UDPGA by LC-MS analysis; format: ADME, Microsome; details: read-out: CLH
hERG (KCNH2) [9] = target: T1, hERG (KCNH2); assay: Inhibition of hERG expressed in HEK293 cells at 10 uM by whole-cell patch clamp electrophysiology method relative to control; format: toxicity, cell-based; details: HEK293 cells that express hERG

T1 sequence (Q12809 whole entry): as the sequence (Q12809 whole entry) above

`COc1ccc(Cl)cc1NC(=O)CN1CCN(S(=O)(=O)N2CCC(C)CC2)CC1` showed an inhibition at 10 µM (hERG (KCNH2) [1]) of 40%.
With `CCOC(=O)[C@@H]1CS[C@@]2(C(=O)Nc3ccc(Br)cc32)N1C(=O)c1ccc(Cl)cc1` the remaining at 2 h [2] was 0% and the “inhibition (INH)” value [3] was “Not Active”.
For `Oc1ccc2ccccc2c1CNCCc1c[nH]c2ccccc12`, the pIC50 [4] was 5.06 and the inhibition at 10 µM (hERG (KCNH2) [5]) was 30%.
Work on `CC(C)(C)CNC(=O)Nc1ccc2c(c1)CCN2Cc1ccc(F)cc1` yielded a pIC50 [4] of 5.26 and an inhibition at 10 µM (hERG (KCNH2) [5]) of 30%.
With `O=S(=O)(Nc1ccc2c(c1)CCN2Cc1ccc(C(F)(F)F)cc1C(F)(F)F)C1CCCCC1` the remaining at 2 h [2] was < 80%, the “inhibition (INH)” value [3] was “Not Active” and the pIC50 [6] was 5.90. The fraction unbound at 4 h, 10 µM [7] was 0.01 and the CLint scaled [8] was < 1 mL/min/kg.
Work on `O=C(Nc1cccc(C(F)(F)F)c1)c1ccc2nc(N3C(=O)c4ccccc4C3=O)sc2c1` yielded an inhibition at 10 µM (hERG (KCNH2) [9]) of 15%.
In the case of `Cc1cc(O)ccc1N/C=C/C(=O)c1ccccc1`, the inhibition at 10 µM (hERG (KCNH2) [9]) was 15%.
In the case of `O=C(NCc1ccccc1)[C@H](Cc1c[nH]c2ccccc12)NCc1ccc(Oc2ccccc2)cc1`, the remaining at 2 h [2] was < 80%, the “inhibition (INH)” value [3] was “Not Active” and the fraction unbound at 4 h, 10 µM [7] was 0.01. The CLint scaled [8] was < 80 mL/min/kg.
